Entries after “also recorded” stand apart in the source; their conditions may differ. Numbered stars: 1 amine (or outer) side, 2 acyl side, 3 side chain; on linkers, the order of the positions; unused ones are H or OH. Suc = O=C(CCC(=O)[*:2])[*:1]

One data set addresses HIV-1 RRE IIB RNA. Description: Dissociation constants by electrophoretic mobility shift assay. It is filed as binding. The note with it: EMSA, average of at least three experiments. (In general: In EMSA bound probe runs differently from free probe, usually more slowly.)
In data set [1] the test system is HIV-1 capsid protein p24 production. In kind it is cell-based. The settings on record: p24 ELISA; for suppression of HIV replication / inhibition of p24 / inhibition of the production of p24: initial screen; for suppression of HIV replication / inhibition of p24: 100 μM; for inhibition of p24 expression: 40 μM; for inhibition of the production of p24: 10 μM. A general note: An ELISA detects its analyte on a solid surface through an enzyme-linked reagent.

Data set [2] relates to U87 CXCR4 human glioblastoma cell line stably transfected with CD4 and CXCR4. In words: MTT toxicity assay. In kind it is cell-based. The settings on record: for toxicity (MTT assay): U87 CXCR4 cells, concentrations up to 100 μM; for cell viability (MTT assay in parallel with second p24 screening): at 40 μM. A digest of the protocol:
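MTT viability read in U87 human glioblastoma cells stably transfected with CD4 and CXCR4, with cells receiving no compound as the control. It was run as a toxicity screen of test peptides and again in parallel with the second p24 ELISA screen of HIV replication.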

The target in another data set is wild-type RRE IIB RNA. The settings on record: EMSA; cited from earlier work.

On to (KKKBBA)2*KLKBBAY [Peptide A9], for which the Kd (commonly a measure of binding affinity in units of concentration) at HIV-1 RRE IIB RNA came out at 120 ± 40 nM.

With (KKBBAK)2*LLKY [Peptide A8], on HIV-1 RRE IIB RNA, the Kd was 660 ± 90 nM.

For the substance (KKK)2*KLKACRY [Peptide A4], the Kd at HIV-1 RRE IIB RNA amounted to 20 ± 4 nM. Moreover, the “suppression of HIV replication / inhibition of p24” value in data set [1] is recorded as “greatly suppressed HIV replication; also recorded: complete or virtually complete inhibition of p24”. Besides, in data set [2], the “toxicity (MTT assay)” value is listed as “slight toxicity”.

As for (KKL)2*LKKBBAY [Peptide A12], at HIV-1 RRE IIB RNA, the Kd worked out at 330 ± 100 nM.

Regarding (KLK)2*LKKBBAY [Peptide A10], the Kd on HIV-1 RRE IIB RNA was found to be 300 ± 40 nM.

Take (KACRKK)2*KLKBBAY [Peptide A6]: at HIV-1 RRE IIB RNA, the Kd was found to be 60 ± 10 nM. For the same substance, in data set [1], the “inhibition of p24 expression” value is “approximately 90%” and the “suppression of HIV replication / inhibition of p24” value is “greatly suppressed HIV replication; also recorded: complete or virtually complete inhibition of p24”. Further, in data set [2], the “toxicity (MTT assay)” value was “slight toxicity; also recorded: nearly non-toxic” and the “cell viability (MTT assay in parallel with second p24 screening)” value was “confirmed cell viability”.

For Suc-TRQARRNRRRRWRERQRAAAAR-NH2 [Rev17], the Kd on wild-type RRE IIB RNA was 100 nM.

Take (KKK)2*LKBBAKBBAY [Peptide A1]: the Kd at HIV-1 RRE IIB RNA stood at 280 ± 80 nM. Further, the “suppression of HIV replication / inhibition of p24” value in data set [1] is reported as “greatly suppressed HIV replication; also recorded: complete or virtually complete inhibition of p24”.

Regarding (KKK)2*LKBBALY [Peptide A2], the Kd at HIV-1 RRE IIB RNA came to 130 ± 30 nM.

As to (KLK)2*KKKBBAY [Peptide A11], at HIV-1 RRE IIB RNA, the Kd was found to be 1430 ± 870 nM. Also, in data set [1], the “inhibition of the production of p24” value stood at 40%.

(LLK)2*KKBBAKY [Peptide A13]: at HIV-1 RRE IIB RNA, the dissociation constant Kd was 210 ± 30 nM.

Regarding (KKK)2*KACRLKY [Peptide A3], at HIV-1 RRE IIB RNA, the Kd stood at 140 ± 50 nM. Also, in data set [1], the “suppression of HIV replication / inhibition of p24” value was “greatly suppressed HIV replication”.

As for (KKL)2*KKBBAKBBAY [Peptide A14], at HIV-1 RRE IIB RNA, the Kd turned out to be 170 ± 50 nM.

Consider (KKACRK)2*KLKBBAY [Peptide A7], for which the Kd on HIV-1 RRE IIB RNA was 70 ± 30 nM. In data set [1], the “inhibition of p24 expression” value is on record as “approximately 90%”, the “inhibition of the production of p24” value is 60% and the “suppression of HIV replication / inhibition of p24” value is “greatly suppressed HIV replication; also recorded: complete or virtually complete inhibition of p24”. For the same substance, in data set [2], the “toxicity (MTT assay)” value was “cytotoxicity in a dose-dependent manner; also recorded: moderate toxicity” and the “cell viability (MTT assay in parallel with second p24 screening)” value is listed as “confirmed cell viability”.

Values taken from paper PMC4957400 (MedChemComm, 2016).
